The nature of data set [1]: melting temperature; fluorescence melt of hairpins on a sequencing array, two-state fit, raised by 9.35 °C to match UV melts. To be noted: sodium 0.088 M. Put shortly: (§1)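 Melting temperature and folding enthalpy were derived from bootstrapped two-state fits. The fitted temperatures were raised by 9.35 °C to agree with UV melts, and four replicates were combined by inverse variance. The underlying data were Cy3 fluorescence images of library hairpins, with annealed Cy3 and quencher oligos, on a sequenced MiSeq flow cell in 50 mM Na-HEPES pH 8.0, 25 mM NaCl, taken in 2.5 °C steps up to 60 °C, normalised to pre-quench Cy3 and to control constructs.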

The nature of data set [2]: folding enthalpy; higher = less favourable; fluorescence melt of hairpins on a sequencing array, two-state fit. To be noted: sodium 0.088 M. Put shortly: as §1

Turning to GGATACTCGAAAGAGTCC (((..(((....)))))), the Tm in data set [1] stood at 32.6 °C. In data set [2], the folding enthalpy is -11.7 kcal/mol.

With GGATAGGGAAACCTGTCC (((.(((....))).))), in data set [1], the Tm was 48.2 °C. Moreover, the folding enthalpy in data set [2] is -30.9 kcal/mol.

For the sequence GGATATCGAAAGATTCC (((.(((....)))))), the Tm in data set [1] was 39.5 °C. Moreover, in data set [2], the folding enthalpy was -25.9 kcal/mol.

In the case of GGATATGGAAACATACCC ((.((((....)))).)), the Tm in data set [1] was found to be 33.2 °C. Moreover, the folding enthalpy in data set [2] was -25.3 kcal/mol.

Consider GGATATGGAAACATATCC (((((((....))))))), for which the Tm in data set [1] stood at 54.7 °C. For the same sequence, in data set [2], the folding enthalpy is -47 kcal/mol.

In the case of GGATATGGAAACATATTC (.(((((....))))).), the Tm in data set [1] came out at 36.9 °C. For the same sequence, the folding enthalpy in data set [2] is -22.2 kcal/mol.

As for GGATATGGAAACATGTCC (((.(((....))).))), in data set [1], the Tm stood at 45.3 °C. Moreover, the folding enthalpy in data set [2] is -30.4 kcal/mol.

Regarding GGATCACGAAAGTGCTCC (((.(((....))).))), in data set [1], the Tm is 49.4 °C. Further, in data set [2], the folding enthalpy is -27.4 kcal/mol.

Take GGATCAGCGAAAGCTTCC (((..(((....)))))): the Tm in data set [1] turned out to be 30.7 °C. For the same sequence, in data set [2], the folding enthalpy is -12.7 kcal/mol.

Regarding GGATCAGGAAACTGGTTC (.(.(((....))).).), the Tm in data set [1] came to 29.1 °C. Moreover, the folding enthalpy in data set [2] was -12.2 kcal/mol.

For the sequence GGATCCCGAAAGGGCTCC (((.(((....))).))), in data set [1], the Tm was 51.3 °C. Besides, in data set [2], the folding enthalpy was -26.5 kcal/mol.

For GGATCCGAAAGGAAATCC ((((((....)))..))), the Tm in data set [1] stood at 38.2 °C. Also, the folding enthalpy in data set [2] was -25.9 kcal/mol.

As for GGATCCGAAAGGAGATCC ((((((....)))..))), in data set [1], the Tm was 44.8 °C. The folding enthalpy in data set [2] is -24 kcal/mol.

Regarding GGATCCGAAAGGAGTTCC ((((((....)))..))), the Tm in data set [1] stood at 32.8 °C. Besides, the folding enthalpy in data set [2] was -14.8 kcal/mol.

For GGATCCGAAAGGATTTCC ((((((....)))..))), in data set [1], the Tm came to 37.4 °C. For the same sequence, the folding enthalpy in data set [2] is -13.7 kcal/mol.

Consider GGATCCGGAAACGAATCC ((((.((....)).)))), for which the Tm in data set [1] was found to be 41.8 °C. Further, the folding enthalpy in data set [2] was -29 kcal/mol.

Regarding GGATCCGGAAACGGATTC (.(((((....))))).), the Tm in data set [1] is 52 °C. In addition, the folding enthalpy in data set [2] is -15.7 kcal/mol.

For the sequence GGATCGACGAAAGTCTCC (((..(((....)))))), the Tm in data set [1] stood at 27.9 °C. The folding enthalpy in data set [2] was -10.6 kcal/mol.

As to GGATCGGAAACGATCC ((((((....)))))), in data set [1], the Tm is 66.2 °C. For the same sequence, the folding enthalpy in data set [2] is -28.6 kcal/mol.

As for GGATCGGGAAACCGACCC ((.((((....)))).)), in data set [1], the Tm worked out at 47.7 °C. Moreover, in data set [2], the folding enthalpy is -31.8 kcal/mol.

With GGATCGGGAAACCGGTTC (.(.(((....))).).), in data set [1], the Tm was determined as 38.2 °C. Further, the folding enthalpy in data set [2] is -20.1 kcal/mol.

As for GGATCGGGAAACTGATCC (((((.(....).))))), the Tm in data set [1] is 52.4 °C. In data set [2], the folding enthalpy is -39.1 kcal/mol.

In the case of GGATCGTCGAAAGACTCC (((..(((....)))))), the Tm in data set [1] turned out to be 28.9 °C. The folding enthalpy in data set [2] is -11.8 kcal/mol.

With GGATCTCGAAAGAGGTCC (((.(((....))).))), the Tm in data set [1] stood at 57.3 °C. Moreover, the folding enthalpy in data set [2] is -41.4 kcal/mol.

For GGATCTCGAAAGAGTTCC (((.(((....))).))), the Tm in data set [1] was 46.1 °C. In addition, the folding enthalpy in data set [2] is -27.5 kcal/mol.

With GGATCTGGAAACGGATCC (((((.(....).))))), the Tm in data set [1] turned out to be 51.6 °C. Moreover, in data set [2], the folding enthalpy is -38.4 kcal/mol.

Regarding GGATGACGAAAGTCTCC (((.(((....)))))), the Tm in data set [1] amounted to 48.6 °C. For the same sequence, the folding enthalpy in data set [2] was -20 kcal/mol.

Turning to GGATGAGAAATCATCC ((((((....)))))), the Tm in data set [1] was found to be 52.9 °C. Further, the folding enthalpy in data set [2] is -42.4 kcal/mol.

In the case of GGATGCCCGAAAGGGTCC (((..(((....)))))), in data set [1], the Tm came to 33.2 °C. In addition, the folding enthalpy in data set [2] is -11 kcal/mol.

For the sequence GGATGCGAAAGCACCTCC ((((((....)))..))), the Tm in data set [1] is 54.6 °C. In addition, the folding enthalpy in data set [2] is -14.4 kcal/mol.

On to GGATGCGAAAGCACTTCC ((((((....)))..))), for which the Tm in data set [1] worked out at 42.2 °C. Besides, the folding enthalpy in data set [2] was -17.4 kcal/mol.

GGATGCGAAAGCAGTCC ((((((....))).))): in data set [1], the Tm came out at 52.4 °C. Further, the folding enthalpy in data set [2] is -22.3 kcal/mol.

On to GGATGGGCGAAAGCCTCC (((..(((....)))))), for which the Tm in data set [1] worked out at 36.9 °C. For the same sequence, in data set [2], the folding enthalpy is -11.3 kcal/mol.

As to GGATGGGGAAACCCATTC (.(((((....))))).), the Tm in data set [1] turned out to be 47.5 °C. Moreover, in data set [2], the folding enthalpy is -22 kcal/mol.

Consider GGATGTGGAAACACACCC ((.((((....)))).)), for which the Tm in data set [1] came to 44.3 °C. The folding enthalpy in data set [2] is -27 kcal/mol.

Take GGATTACCGAAAGGTTCC (((..(((....)))))): in data set [1], the Tm was found to be 30.8 °C. Moreover, in data set [2], the folding enthalpy is -13.5 kcal/mol.

For the origin of these results see the array DNA melting data of Ke et al. (doi:10.1101/2024.01.08.574731).
